STEP block = blocks human striatal-enriched tyrosine phosphatase; AID 588621; 360,000 compounds, 0.25% hits; recombinant STEP, OMFP fluorogenic substrate, fluorescence; inhibition, % at 20 µM;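 active = inhibition at 20 µM, scaled per plate between control wells, above about 37%, limit read from the data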
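System: STEP (striatal-enriched tyrosine phosphatase) enzyme, cell-free; medium: Bis-Tris pH 6.0 buffer with DTT, detergent; dosing: 20 µM, 1% DMSO; times: reaction 20 min, ambient temperature; detection: fluorescence, 480/540 nm; read-out basis: normalized % inhibition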
LMPTP block = blocks human LMPTP phosphatase; P24666; recombinant LMPTP-A, OMFP fluorogenic substrate, fluorescence intensity; inhibition, % at 20 µM; 360,000 compounds, 0.22% hits; AID 651560;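 active = compounds that cut the enzyme signal by at least half of the control window in the single-dose screen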
Target sequence (P24666 whole entry, looked up): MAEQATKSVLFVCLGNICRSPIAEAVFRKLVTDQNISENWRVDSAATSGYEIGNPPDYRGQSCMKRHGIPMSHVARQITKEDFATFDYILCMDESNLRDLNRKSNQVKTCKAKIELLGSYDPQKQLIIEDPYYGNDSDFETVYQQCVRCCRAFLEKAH
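material = LMPTP-A | quantity = 0.625 nM enzyme | reagent = OMFP substrate, 400 µM final | buffer or medium = Bis-Tris pH 6.0, DTT, detergent | detection = endpoint fluorescence intensity from OMFP dephosphorylation | dosing = single 20 µM dose | read-out basis = % inhibition relative to no-enzyme and uninhibited control wells | control set = no-enzyme and uninhibited controls | timing = 50 min at room temperature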
Scp1 inh = blocks human Scp-1 phosphatase activity | Q9GZU7 | Recombinant Scp1, phosphopeptide, malachite green phosphate absorbance | inhibition, % at 20 µM | 340,000 compounds, 0.88% hits;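 active = inhibition above about 50% at 20 µM, limit read from the data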
Target sequence (Q9GZU7 76-261 limits assumed): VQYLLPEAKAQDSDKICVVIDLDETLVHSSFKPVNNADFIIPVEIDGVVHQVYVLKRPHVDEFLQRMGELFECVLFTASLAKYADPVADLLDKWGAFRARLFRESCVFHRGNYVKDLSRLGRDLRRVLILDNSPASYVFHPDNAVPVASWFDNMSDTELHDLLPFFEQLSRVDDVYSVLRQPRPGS
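Test system – truncated SCP-1 phosphatase (76-261aa) · Reagent – Phosphorylated 17-residue peptide substrate · Incubation – 45 min room-temperature reaction, 5 min colour, 30 min stabiliser · Detection – colorimetric phosphate reagent with accelerator and stabiliser, absorbance at 630 nm · Measure – % inhibition at 20 µM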
DNMT1 inh = inhibitors of human DNMT1; inhibition (reported as % activation of signal), % at 10 µM; P26358; AID 588458; DNMT1 molecular beacon, Hinp1I cleavage, fluorescence; 360,000 compounds, 0.83% hits; in the data active = inhibition above about 50%
Rpn11 block = blocks the human proteasome subunit Rpn11. 360,000 compounds, 0.59% hits. AID 588493. human 26S proteasome, Ub4-pepOG fluorescence polarization; 20S core pre-blocked with epoxomicin. inhibition, % at 20 µM;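 active = inhibition at 20 µM, scaled to each plate's controls, above about 33%, limit read from the data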
Target sequence (O00487 whole entry, looked up): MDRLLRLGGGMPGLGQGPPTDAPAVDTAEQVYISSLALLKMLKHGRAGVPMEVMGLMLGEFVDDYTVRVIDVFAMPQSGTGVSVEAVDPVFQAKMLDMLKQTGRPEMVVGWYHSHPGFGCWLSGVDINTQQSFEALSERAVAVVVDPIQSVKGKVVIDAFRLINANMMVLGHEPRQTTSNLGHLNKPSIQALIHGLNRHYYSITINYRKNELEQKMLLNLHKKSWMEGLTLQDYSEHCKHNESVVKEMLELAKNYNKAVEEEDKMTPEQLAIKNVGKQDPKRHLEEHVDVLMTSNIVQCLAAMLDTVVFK
Rpn11 confirm = confirmation of human proteasome Rpn11 inhibitors | shares compounds with Rpn11 block | purified human 26S proteasome, Ub4-pepOG fluorescence polarization; proteasome pretreated with epoxomicin | inhibition, % at 20 µM | 1,900 compounds, 29% hits
MMP-2 inh = counter-screen for RPN11 inhibitors: inhibition of human MMP-2; shares compounds with Rpn11 block; recombinant MMP-2, FRET peptide cleavage fluorescence; inhibition, % at 20 µM; 1,900 compounds, 4% hits; AID 602330;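 note: human MMP-2 activated beforehand with APMA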
Thrombin FP = counter-screen for RPN11 inhibitors: inhibition of bovine thrombin; bovine thrombin cleavage of Ub4-pepOG, fluorescence polarization; shares compounds with Rpn11 block; inhibition, % at 20 µM; 1,900 compounds, 13% hits;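 active = mean inhibition at least 40% at 20 µM, or signal 3 deviations below plate average, so some actives read negative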
A number is an active result; – = inactive; · = not tested or not shown. Rows were chosen to be rich in hits. Some 2% of all compounds tested hit in one or more screens of this group. Cut-off read from the data, not from the text of the source, unless noted: active = inhibition above about 40%; inactive = the rest.

SMILES	STEP block	LMPTP block	Scp1 inh	DNMT1 inh	Rpn11 block	Rpn11 confirm	MMP-2 inh	Thrombin FP
CC(C)S(=O)(=O)C1=NSC2=NC(=O)/C(=C\c3ccc(-c4ccccc4)o3)C(=N)N21	–	–	–	–	51	–	–	–
CCOc1ccccc1NS(=O)(=O)c1cn(C)nc1C	–	–	–	–	32	–	–	–
CCCCNC(=O)C1CCC(CNS(=O)(=O)c2cccc3nsnc23)CC1 (stereo unspecified)	–	–	–	–	–	·	·	·
Cc1ccc(S(=O)(=O)N(C)CC(=O)O/N=C(\N)c2cccc([N+](=O)[O-])c2)cc1	–	–	–	–	196	–	–	–
O=c1[nH]c(CN2CCN(S(=O)(=O)c3ccccc3C(F)(F)F)CC2)nc2sc3c(c12)CCCC3	–	–	–	–	71.0	–	–	–
COc1cc(/C=C2\SC(=O)N(CC(=O)Nc3ccccc3F)C2=O)cc(Cl)c1O	–	–	–	–	–	·	·	·
c1coc(-c2cnc3ccccc3n2)c1	–	–	·	–	–	·	·	·
CC(NC(=O)c1ccc(Cl)c(S(=O)(=O)NC2CC2)c1)c1ccco1 (stereo unspecified)	–	–	·	–	–	·	·	·
O=C(Nc1nc2c(s1)CN(Cc1ccccc1)CC2)c1c(F)cccc1F	–	–	–	–	46.1	–	–	–
CCOC(=O)c1[nH]c2ccccc2c1NC(=O)Nc1ccc(OC)cc1	–	–	–	–	137	–	–	–
O=C(CCN1C(=O)/C(=C/C=C/c2ccccc2)SC1=S)Nc1ccccn1	–	–	–	–	37.7	–	–	–
COc1ccccc1-n1c(SCC(=O)N2CCOCC2)nc2cccnc21	–	–	–	–	–	·	·	·
COc1ccccc1NS(=O)(=O)c1cc(N=N/C(C(=O)Nc2ccc(Cl)cc2)=C(/C)O)ccc1C	–	–	–	–	42	–	–	–
N=C1/C(=C/c2ccc(-c3cccc(C(=O)O)c3)o2)C(=O)N=C2SC=C(c3ccccc3)N12	64	89	68	100	132	152	–	51
Cc1noc(C)c1NC(=O)N(C)C[C@H]1Oc2ccc(NS(=O)(=O)c3ccc(F)cc3)cc2C(=O)N([C@H](C)CO)C[C@@H]1C	–	–	–	–	60.1	–	–	–
Cc1ccc(S(=O)(=O)N2CCCCC2)cc1C(=O)NCCN1CCOCC1	–	–	–	–	–	·	·	·
C=C[C@H]1[C@H](OC2OC(CO)C(O)C(O)C2O)OC=C(C(=O)OC)[C@H]1C[C@H]1CC(=O)C[C@H](CC(=O)CCc2ccc(O)cc2)O1 (stereo partly specified)	·	·	–	·	·	·	·	·
Cc1cn([C@H]2C[C@H](O)[C@@H](/C=C/C(=O)NCc3ccc(N(C)C)cc3)O2)c(=O)[nH]c1=O	–	–	·	–	–	·	·	·
O=C(c1cccn(Cc2cccc(Cl)c2)c1=O)N1CCOCC1	–	–	–	–	–	·	·	·
CCCC(=O)N1CCCC(c2cc(C(=O)Nc3ccccc3)no2)C1 (stereo unspecified)	–	–	·	–	–	·	·	·
C#CCOCCOCCOCCNc1nc(N2CCN(C(=O)CCCCCCCCCCNC(=O)Cn3cc(CCCCCN)nn3)CC2)nc(N2CCN(C(=O)CCCCCCCCCCNC(=O)[C@@H](CCSC)n3cc(CCO)nn3)CC2)n1	–	–	–	–	42	–	–	–
O=C(N/N=C/c1sc(=O)n(-c2ccccc2)c1Cl)c1ccncc1	–	–	–	–	57	–	–	–
COc1ccc(CN2C(=O)c3cccnc3C2Nc2ccc(C)cc2)cc1 (stereo unspecified)	–	–	–	–	47	–	–	–
CSc1ccc(S(=O)(=O)N2CCC(C(=O)Nc3ccccc3C(F)(F)F)CC2)cc1	–	–	–	–	35.0	–	–	–
CCOC(=O)[C@]12CCC=C1N(Cc1ccco1)C(=O)[C@H](CC(=O)NCCc1ccccc1OC)C2	·	–	·	·	·	·	·	·
SMILES	STEP block	LMPTP block	Scp1 inh	DNMT1 inh	Rpn11 block	Rpn11 confirm	MMP-2 inh	Thrombin FP
Cc1ccc2nc(/C(C#N)=C\c3ccc([N+](=O)[O-])o3)[nH]c2c1	–	–	–	–	48	–	–	–
CCCNC(=O)c1cc(C2CCCCN2C(=O)c2cc(C(C)(C)C)nn2C)on1 (stereo unspecified)	–	–	·	–	–	·	·	·
COc1ccc2c(C)nc(Nc3nc(-c4ccccc4)cc(=O)[nH]3)nc2c1	–	–	–	–	44.9	–	–	–
COc1cc(-c2nc3cc(C)ccn3c2NC2CCCCC2)ccc1-c1ccc(C(C)=O)cc1	–	–	–	–	42	–	–	–
COc1cc(/C=N/NC(=O)c2cc3ccccc3cc2O)ccc1OCCN1CCCCC1	–	–	–	–	64	–	–	–
CN(C)Cc1ccccc1Sc1ccc(Br)cc1	–	–	–	–	–	·	·	·
Cc1ccc(/C=c2/sc3nnc(-c4ccccc4Cl)n3c2=O)o1	–	–	–	–	–	·	·	·
CCCCC1Cc2[nH]c(=S)[nH]c(=O)c2C(C(C)C)O1 (stereo unspecified)	·	–	·	·	·	·	·	·
COc1ccc(CNC(=O)C2(C)Cc3c(-c4cccc(NC(C)=O)c4)ccnc3O2)cc1OC (stereo unspecified)	–	–	·	–	–	·	·	·
Cc1cccc2cc(C#N)c(SCC(=O)Nc3ccccc3N3CCOCC3)nc12	–	–	–	–	35.9	–	–	–
CCn1cc(C(=O)NCc2ccccc2)c(=O)c2cc(F)c(N3CCN(C(=O)c4ccco4)CC3)cc21	–	–	–	–	–	·	·	·
CCCCC1(C)OC(=O)C(=Cc2ccc(N(CC)CC)cc2)C(=O)O1 (stereo unspecified)	–	–	–	–	55	92	–	90
N#CC1=C(N)Oc2cc(N)ccc2C1c1cc(Br)cs1 (stereo unspecified)	–	–	–	–	73	–	–	–
Cc1cccnc1NC(=O)CSc1ncnc2sc(C)c(C)c12	–	–	–	–	–	·	·	·
Cc1nnc(SCC(=O)Nc2cccc(S(=O)(=O)N3CCCC3)c2)n1C1CC1	–	–	·	–	–	·	·	·
N#CCC(=O)N1CC2(CC(c3cccc(NC(=O)COc4ccc(Cl)cc4)c3)=NO2)C[C@@H]1C(N)=O (stereo partly specified)	–	–	–	–	–	·	·	·
CC(=O)n1cc([C@H]2C=C(C(=O)Nc3ccccc3)O[C@@H](OCc3ccc(CO)cc3)C2)c2ccccc21	–	–	–	–	42	44	–	–
O=C(N/N=C/c1sc(N2CCOCC2)nc1-c1ccccc1)c1cccc(S(=O)(=O)N2CCCC2)c1	–	–	–	–	71.1	94.3	–	69.2
CCOC(=O)C1(CCc2ccccc2)CCN(C(=O)Cc2nonc2C)CC1	–	–	–	–	–	·	·	·
Cc1nn(C)c(C)c1N1C(=O)c2cccc3c(Br)ccc(c23)C1=O	–	–	–	–	–	·	·	·
COc1ccc(N2CCN(C(=O)CSc3ncccc3-c3nc4ccccc4[nH]3)CC2)cc1	–	–	–	–	35.8	–	–	–
COc1ccccc1C(=O)NC(CCSC)C(=O)OCC(=O)N1CCN(S(=O)(=O)c2ccc(C)cc2)CC1 (stereo unspecified)	–	–	–	–	–	·	·	·
CCNC(=S)NNC(=O)c1cccc(Br)c1	–	–	–	–	28.3	–	–	–
CCCCCCN1C=CC=C/C1=C/C=C(C#N)C#N	–	–	–	–	45.7	–	–	52.1
Cc1sc2nc(CSCC(=O)Nc3ccccc3C#N)[nH]c(=O)c2c1C	–	–	–	–	49.2	45.8	–	–

Compound activity as filed in PubChem BioAssay.
